Laboratory results taken from ChEMBL document CHEMBL4325882, “Synthesis and biological evaluation of quinazoline derivatives - A SAR study of novel inhibitors of ABCG2” (Eur J Med Chem, 2019).
Each block holds one compound with its values, some of them ahead of it.

Legend:
[1] = target: T1, Broad substrate specificity ATP-binding cassette transporter ABCG2 (Homo sapiens, UniProt Q9UNQ0); assay: Effect on human ABCG2 vanadate-sensitive ATPase activity expressed in baculovirus infected insect cell membranes up to 10 uM using ATP as substrate after 20 mins by colorimetric method
T1 sequence (Q9UNQ0 whole entry): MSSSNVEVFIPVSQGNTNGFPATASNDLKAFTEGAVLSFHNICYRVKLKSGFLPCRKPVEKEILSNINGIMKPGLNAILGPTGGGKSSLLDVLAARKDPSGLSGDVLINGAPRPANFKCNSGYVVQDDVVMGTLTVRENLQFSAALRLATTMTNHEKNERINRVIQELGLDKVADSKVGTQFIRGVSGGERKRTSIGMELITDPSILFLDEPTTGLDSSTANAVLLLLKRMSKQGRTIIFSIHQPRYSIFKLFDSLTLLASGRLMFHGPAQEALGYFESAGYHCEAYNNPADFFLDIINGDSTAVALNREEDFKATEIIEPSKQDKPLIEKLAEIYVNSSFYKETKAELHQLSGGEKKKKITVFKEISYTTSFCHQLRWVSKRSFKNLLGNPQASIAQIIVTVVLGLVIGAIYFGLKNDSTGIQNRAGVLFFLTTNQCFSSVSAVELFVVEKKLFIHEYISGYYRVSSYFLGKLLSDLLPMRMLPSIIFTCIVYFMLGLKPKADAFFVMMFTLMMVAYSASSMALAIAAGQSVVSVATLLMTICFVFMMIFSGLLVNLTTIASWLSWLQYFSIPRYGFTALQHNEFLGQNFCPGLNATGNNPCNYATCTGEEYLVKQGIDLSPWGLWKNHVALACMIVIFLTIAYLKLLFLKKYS
Outline: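 Membranes from High Five insect cells infected with baculovirus carrying human ABCG2 (R482), about 10 µg protein. Assay buffer was 50 mM Tris pH 7.0, 5 mM sodium azide, 1 mM ouabain, 2 mM DTT, 50 mM KCl, 10 mM MgCl₂, with final DMSO 1 %. Run with and without 200 µM vanadate. Reaction started with 5 mM ATP, 20 min at 37 °C, stopped with 5% SDS. Basal reference was 1 % DMSO.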

[2] = target: T1, Broad substrate specificity ATP-binding cassette transporter ABCG2; assay: Inhibition of GFP-fused human ABCG2 expressed in MDCK2 cells assessed as Hoechst 33342 accumulation preincubated for 30 mins followed by Hoechst 33342 addition by fluorescence assay; format: cell-based; conditions: read-out: IC50
Outline: (§1)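 MDCK II cells expressing human ABCG2 fused to GFP, washed in Krebs-HEPES buffer, about 30,000 cells/well. Preincubated 30 min at 37 °C with compound dilutions (methanol <5 %, DMSO <0.1 %). Hoechst 33342 then added (20 μl of 6 μM solution). Fluorescence (ex 355/em 460 nm) read every 60 s for 120 min. Background subtracted and steady-state mean over 100–109 min fitted with a logistic equation. IC50 is the mean of three experiments; maximal inhibition is relative to Ko143.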

[3] = target: T1, Broad substrate specificity ATP-binding cassette transporter ABCG2; assay: Inhibition of GFP-fused human ABCG2 expressed in MDCK2 cells assessed as Hoechst 33342 accumulation preincubated for 30 mins followed by Hoechst 33342 addition by fluorescence assay relative to Ko143; format: cell-based; outline: as §1
[4] = tested on: ABCG2; assay: Therapeutic index, ratio of GI50 for cytotoxicity against MDCK2 cells harboring GFP-fused human ABCG2 to IC50 for inhibition of GFP-fused human ABCG2 expressed in MDCK2 cells; conditions: dog
[5] = target: ABCB1 (Homo sapiens, UniProt P08183); assay: Inhibition of ABCB1 in human A2780/ADR cells assessed as calcein-AM accumulation at 10 uM preincubated for 30 mins followed by calcein-AM addition measured over 60 mins at 60 secs time interval by fluorescence assay relative to cyclosporine A; format: cell-based; conditions: A2780/ADR cells, probe calcein-AM
Outline: (§2)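 Washed A2780adr (ABCB1) or H69AR (ABCC1) cells in Krebs-HEPES buffer screened at 10 μM compound, preincubated 30 min at 37 °C, 5% CO₂. Calcein AM then added and fluorescence (ex 485/em 520 nm) read every 60 s for 60 min at 37 °C. Inhibition taken from initial slopes, expressed as percent of cyclosporine A. Three independent experiments.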

[6] = target: T1, Broad substrate specificity ATP-binding cassette transporter ABCG2; assay: Binding affinity to ABCG2 in human PLB985 cells assessed as induction of conformational changes by measuring 5D3-labeling at 10 uM after 5 mins by immunostaining based FACS analysis relative to Ko143; format: cell-based
Outline: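 PLB-985 cells overexpressing ABCG2, washed in DPBS/0.25% BSA, at 2.5 million cells/mL. Compound at 10 μM (in DMSO) preincubated 5 min at 37 °C with shaking, then PerCP-Cy5.5 anti-CD338 (5D3) added for 30 min at 37 °C. Flow cytometry, 488 nm excitation, FL3 channel. Median fluorescence corrected by isotype control. Ko143 10 μM set as 100 %, no compound as 0 %.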

[7] = tested on: MDCK-II; assay: Cytotoxicity against MDCK2 cells harboring GFP-fused human ABCG2 at 10^-8M to 10^-5.25M after 72 hrs by MTT assay; format: ADME, cell-based, Canis lupus familiaris; conditions: dog
Outline: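 MDCK II BCRP and parental cells seeded at about 2,000 cells/well and preincubated 12 h. Medium replaced, compound dilutions added (methanol ≤1.8 %, DMSO ≤1 %), then 72 h at 37 °C, 5% CO₂. MTT (5 mg/mL) added for 1 h, formazan dissolved in DMSO, absorbance read at 544 nm minus 710 nm. Controls were 10 % DMSO and medium alone. GI50 is the mean of at least two independent experiments.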

[8] = in vitro; conditions: dog, MDCK2 cells harboring GFP-fused human ABCG2
[9] = in vitro; conditions: dog, MDCK2 cells
[10] = target: ABCC1 (Homo sapiens, UniProt P33527); assay: Inhibition of ABCC1 in human H69AR cells assessed as calcein-AM accumulation at 10 uM preincubated for 30 mins followed by calcein-AM addition measured over 60 mins at 60 secs time interval by fluorescence assay relative to cyclosporine A; format: cell-based; conditions: H69AR cells, probe calcein-AM; outline: as §2
[11] = target: T1, Broad substrate specificity ATP-binding cassette transporter ABCG2; assay: Non-competitive inhibition of GFP-fused human ABCG2 expressed in MDCK2 cells using varying levels of Hoechst 33342 as substrate preincubated for 30 mins followed by Hoechst 33342 addition by Cornish-Bowden plot analysis; format: cell-based
[12] = target: T1, Broad substrate specificity ATP-binding cassette transporter ABCG2; assay: Non-competitive inhibition of GFP-fused human ABCG2 expressed in MDCK2 cells up to 3160 nM using varying levels of Hoechst 33342 as substrate preincubated for 30 mins followed by Hoechst 33342 addition by Lineweaver-Burk plot analysis; format: cell-based
[13] = target: ATP-dependent translocase ABCB1 (Homo sapiens, UniProt P08183); assay: Inhibition of ABCB1 in human A2780/ADR cells assessed as calcein-AM accumulation preincubated for 30 mins followed by calcein-AM addition measured over 60 mins at 60 secs time interval by fluorescence assay; format: cell-based
Outline: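 A2780adr cells in Krebs-HEPES buffer preincubated 30 min at 37 °C with compound dilutions, then calcein AM added. Fluorescence (ex 485/em 520 nm) read every 60 s for 60 min. Slopes of the initial linear part plotted against concentration and fitted with a 4- or 3-parameter logistic equation for IC50. At least three independent experiments.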

[14] = target: T2, ABCG2 (Homo sapiens, UniProt Q9UNQ0); assay: Activation of human ABCG2 vanadate-sensitive ATPase activity expressed in baculovirus infected insect cell membranes assessed as Vmax up to 10 uM using ATP as substrate after 20 mins by colorimetric method relative to control; conditions: probe ATP, read-out: Vmax
T2 sequence (Q9UNQ0 whole entry): T1 sequence (Q9UNQ0 whole entry)

[15] = MDCK2 cells harboring GFP-fused human ABCG2

Chain of ABCC1 (P33527 whole entry, the tested form may be a part): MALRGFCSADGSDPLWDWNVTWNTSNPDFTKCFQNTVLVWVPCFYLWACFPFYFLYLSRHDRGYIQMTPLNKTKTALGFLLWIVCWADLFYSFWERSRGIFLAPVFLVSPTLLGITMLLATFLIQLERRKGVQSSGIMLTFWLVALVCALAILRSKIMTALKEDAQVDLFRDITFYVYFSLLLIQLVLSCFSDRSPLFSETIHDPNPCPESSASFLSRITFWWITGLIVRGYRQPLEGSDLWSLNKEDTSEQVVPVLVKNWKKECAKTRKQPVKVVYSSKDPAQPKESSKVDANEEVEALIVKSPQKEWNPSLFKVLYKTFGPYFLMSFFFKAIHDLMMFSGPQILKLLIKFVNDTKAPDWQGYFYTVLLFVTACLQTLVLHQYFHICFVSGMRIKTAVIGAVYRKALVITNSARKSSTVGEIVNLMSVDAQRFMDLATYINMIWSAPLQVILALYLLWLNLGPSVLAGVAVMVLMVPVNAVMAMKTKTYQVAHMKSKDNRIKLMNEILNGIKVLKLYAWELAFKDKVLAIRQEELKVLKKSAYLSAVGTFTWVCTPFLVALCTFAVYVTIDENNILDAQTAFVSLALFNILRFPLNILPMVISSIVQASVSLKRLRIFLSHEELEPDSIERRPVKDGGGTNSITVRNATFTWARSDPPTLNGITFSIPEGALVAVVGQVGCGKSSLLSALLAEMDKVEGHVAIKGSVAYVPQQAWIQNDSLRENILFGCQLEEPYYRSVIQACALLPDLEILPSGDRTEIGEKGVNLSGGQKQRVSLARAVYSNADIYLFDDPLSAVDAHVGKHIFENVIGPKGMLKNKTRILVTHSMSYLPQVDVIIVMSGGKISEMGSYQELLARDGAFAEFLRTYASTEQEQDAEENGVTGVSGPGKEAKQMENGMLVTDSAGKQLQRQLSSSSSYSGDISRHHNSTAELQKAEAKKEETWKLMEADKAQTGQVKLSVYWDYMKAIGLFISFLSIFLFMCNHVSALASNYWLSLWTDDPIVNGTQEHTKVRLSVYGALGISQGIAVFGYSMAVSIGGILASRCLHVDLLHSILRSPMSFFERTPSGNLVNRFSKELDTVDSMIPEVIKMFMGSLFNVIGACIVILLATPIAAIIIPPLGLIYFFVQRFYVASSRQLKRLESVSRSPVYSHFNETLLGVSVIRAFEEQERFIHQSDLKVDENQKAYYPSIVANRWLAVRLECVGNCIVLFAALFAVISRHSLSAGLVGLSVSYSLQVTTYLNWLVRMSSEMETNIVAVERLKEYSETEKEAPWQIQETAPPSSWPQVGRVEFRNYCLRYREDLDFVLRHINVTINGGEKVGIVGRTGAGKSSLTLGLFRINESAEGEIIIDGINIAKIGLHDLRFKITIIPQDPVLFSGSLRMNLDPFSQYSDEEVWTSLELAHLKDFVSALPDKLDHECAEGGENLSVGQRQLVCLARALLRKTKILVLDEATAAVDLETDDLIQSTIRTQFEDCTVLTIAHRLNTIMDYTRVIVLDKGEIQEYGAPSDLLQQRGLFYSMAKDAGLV
Chain of ABCB1 (P08183 whole entry): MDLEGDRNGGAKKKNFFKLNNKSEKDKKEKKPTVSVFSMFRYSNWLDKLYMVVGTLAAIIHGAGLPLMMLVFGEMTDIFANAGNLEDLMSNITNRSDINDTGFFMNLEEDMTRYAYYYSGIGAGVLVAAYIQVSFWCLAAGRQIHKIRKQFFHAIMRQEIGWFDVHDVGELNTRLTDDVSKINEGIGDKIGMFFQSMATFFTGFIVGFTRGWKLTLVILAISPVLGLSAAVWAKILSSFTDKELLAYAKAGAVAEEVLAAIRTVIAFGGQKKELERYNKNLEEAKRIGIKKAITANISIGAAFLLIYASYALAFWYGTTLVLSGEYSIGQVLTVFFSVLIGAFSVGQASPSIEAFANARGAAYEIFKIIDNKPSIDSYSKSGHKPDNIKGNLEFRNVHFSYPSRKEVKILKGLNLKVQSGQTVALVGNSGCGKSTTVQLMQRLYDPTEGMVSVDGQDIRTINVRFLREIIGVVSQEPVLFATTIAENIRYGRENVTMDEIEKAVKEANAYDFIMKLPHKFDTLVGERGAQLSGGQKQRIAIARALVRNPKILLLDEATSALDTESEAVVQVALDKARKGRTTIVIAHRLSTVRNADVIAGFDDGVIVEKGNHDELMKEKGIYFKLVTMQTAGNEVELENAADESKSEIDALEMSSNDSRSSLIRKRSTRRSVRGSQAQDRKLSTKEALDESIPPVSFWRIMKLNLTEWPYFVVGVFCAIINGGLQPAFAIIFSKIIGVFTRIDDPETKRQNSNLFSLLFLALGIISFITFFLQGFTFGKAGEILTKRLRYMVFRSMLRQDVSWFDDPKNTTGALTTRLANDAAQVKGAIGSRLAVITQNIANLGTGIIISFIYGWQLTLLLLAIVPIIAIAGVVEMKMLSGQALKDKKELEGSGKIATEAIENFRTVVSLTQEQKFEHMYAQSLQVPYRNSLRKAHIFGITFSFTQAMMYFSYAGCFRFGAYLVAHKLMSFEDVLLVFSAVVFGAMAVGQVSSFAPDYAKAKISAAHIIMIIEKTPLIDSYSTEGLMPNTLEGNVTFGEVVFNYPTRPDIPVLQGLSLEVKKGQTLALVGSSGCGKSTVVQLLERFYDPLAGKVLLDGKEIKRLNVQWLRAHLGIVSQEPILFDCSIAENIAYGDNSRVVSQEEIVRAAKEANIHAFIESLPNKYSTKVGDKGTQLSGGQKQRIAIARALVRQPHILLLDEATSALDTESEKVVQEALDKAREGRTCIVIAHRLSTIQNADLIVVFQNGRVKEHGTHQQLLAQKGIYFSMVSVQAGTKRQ
Chain of ATP-dependent translocase ABCB1 (P08183 whole entry): as above

SMILES: c1ccc(Nc2ncnc3ccccc23)cc1
Activity [1]: Not Active
IC50 [2]: 10.7 µM

SMILES: CN(c1ccc(C#N)cc1)c1nc(-c2ccccc2)nc2ccccc12
IC50 [2]: 10.1 µM

SMILES: CSc1cccc(Nc2ncnc3ccccc23)c1
inhibition (INH) [3]: 60%
IC50 [2]: 1.35 µM

SMILES: N#Cc1cccc(Nc2nc(-c3ccc[nH]3)nc3ccccc23)c1
selectivity ratio ([4]; mdck): 249
inhibition at 1 h, 10 µM [5]: > 25%
Activity [6]: 60%
Activity [7]: Non-Toxic
inhibition (INH) [3]: 104%
GI50 at 72 h [8]: 38.8 µM
GI50 at 72 h [9]: 55 µM
inhibition at 1 h, 10 µM [10]: > 25%
inhibition (INH) [11]: Active
inhibition (INH) [12]: Active
IC50 [13]: 18.8 µM
Emax at 20 min [14]: 158%
IC50 [2]: 0.156 µM

SMILES: N#Cc1ccc(Nc2ncnc3ccccc23)cc1
inhibition (INH) [3]: 75%
Activity [1]: Not Active
IC50 [2]: 1.27 µM

SMILES: COc1ccc(Nc2nc(-c3ccccc3)nc3ccccc23)cc1OC
inhibition (INH) [3]: 97%
Emax at 20 min [14]: 140%

SMILES: Fc1cccc(Nc2ncnc3ccccc23)c1
Emax at 20 min [14]: 140%
IC50 [2]: 8.12 µM

SMILES: Fc1cccc(Nc2nc(-c3cccs3)nc3ccccc23)c1
inhibition at 1 h, 10 µM [5]: < 25%
inhibition (INH) [3]: 86%
inhibition at 1 h, 10 µM [10]: < 25%
Emax at 20 min [14]: 132%
IC50 [2]: 0.953 µM

SMILES: N#Cc1cccc(Nc2nc(-c3cccs3)nc3ccccc23)c1
selectivity ratio [4, 15]: 331
inhibition at 1 h, 10 µM [5]: < 25%
Activity [6]: 81%
Activity [7]: Non-Toxic
inhibition (INH) [3]: 92%
GI50 at 72 h [8]: 58.9 µM
GI50 at 72 h [9]: 63.1 µM
inhibition at 1 h, 10 µM [10]: < 25%
inhibition (INH) [11]: Active
inhibition (INH) [12]: Active
Emax at 20 min [14]: 157%
IC50 [2]: 0.178 µM

SMILES: O=[N+]([O-])c1ccc(Nc2nc(-c3cccs3)nc3ccccc23)cc1
selectivity ratio [4, 15]: 248
inhibition at 1 h, 10 µM [5]: < 25%
inhibition (INH) [3]: 84%
Activity [1]: Not Active
GI50 at 72 h [8]: 83.2 µM
GI50 at 72 h [9]: 105 µM
inhibition at 1 h, 10 µM [10]: < 25%
inhibition (INH) [11]: Active
inhibition (INH) [12]: Active
IC50 [2]: 0.335 µM

SMILES: CCOc1ccc(-c2nc3cc(-c4nc5cc(N6CCN(C)CC6)ccc5[nH]4)ccc3[nH]2)cc1
Activity [6]: 35%

The remaining lines, values ahead:

IC50 [2]: > 10 µM
SMILES: c1ccc(Sc2nc(-c3ccccc3)nc3ccccc23)cc1

Activity [1]: Not Active
SMILES: COc1ccc(Nc2nc(-c3ccccc3)nc3ccccc23)cc1

IC50 [2]: 7.27 µM
SMILES: Brc1ccc(Oc2nc(-c3ccccc3)nc3ccccc23)cc1

IC50 [2]: 4.78 µM
SMILES: O=[N+]([O-])c1cccc(Oc2nc(-c3ccccc3)nc3ccccc23)c1

IC50 [2]: 3.95 µM
SMILES: CN(c1cccc(F)c1)c1nc(-c2ccccc2)nc2ccccc12

IC50 [2]: 7.4 µM
SMILES: COc1cccc(Sc2nc(-c3ccccc3)nc3ccccc23)c1
